Assay results taken from ChEMBL document CHEMBL1144407, “Synthesis of phosphonated carbocyclic 2'-oxa-3'-aza-nucleosides: novel inhibitors of reverse transcriptase” (J Med Chem, 2005).

Tests used:
U-937 [1] = assay: Induction of apoptosis by the compound in human U937 cell line after 48 hours; format: functional, cell-based; conditions: U-937, 48 h
Summary of the method: (§1)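 Cultures were exposed under optimal conditions to 16–1000 µM compound, or control medium, for the stated time. Cells were stained with acridine orange, and over 600 cells were counted by fluorescence microscopy. AC50 is the concentration giving 50% apoptosis, from three or more experiments (some are the mean of two).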

MOLT-3 [2] = assay: Induction of apoptosis by the compound in human Molt-3 cell line after 24 hours; format: functional, cell-based; conditions: MOLT-3, 24 h; summary of the method: as §1
HL-60 [3] = assay: Induction of apoptosis by the compound in human HL-60 cell line after 72 hours; format: functional, cell-based; conditions: HL-60, 72 h; summary of the method: as §1
HL-60 [4] = assay: Induction of apoptosis by the compound in human HL-60 cell line after 48 hours; format: functional, cell-based; conditions: HL-60, 48 h; summary of the method: as §1
HL-60 [5] = assay: Cytotoxicity in human HL-60 cell line after 72 hours; format: functional; conditions: HL-60, 72 h
Summary of the method: (§2)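 Cells held in optimal culture conditions were exposed to test agent at 16 to 1000 µM, or control medium, for the stated time. Viability was scored by trypan blue exclusion. CC50 is the concentration giving 50% toxicity, from three or more experiments (some values are the mean of two).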

MOLT-3 [6] = assay: Induction of apoptosis by the compound in human Molt-3 cell line after 72 hours; format: functional, cell-based; conditions: MOLT-3, 72 h; summary of the method: as §1
HL-60 [7] = assay: Cytotoxicity in human HL-60 cell line after 24 hours; format: functional; conditions: HL-60, 24 h; summary of the method: as §2
MOLT-3 [8] = assay: Induction of apoptosis by the compound in human Molt-3 cell line after 48 hours; format: functional, cell-based; conditions: MOLT-3, 48 h; summary of the method: as §1
U-937 [9] = assay: Cytotoxicity in human U937 cell line after 24 hours; format: functional; conditions: U-937, 24 h; summary of the method: as §2
HL-60 [10] = assay: Cytotoxicity in human HL-60 cell line after 48 hours; format: functional; conditions: HL-60, 48 h; summary of the method: as §2
MOLT-3 [11] = assay: Cytotoxicity in human Molt-3 cell line after 24 hours; format: functional; conditions: MOLT-3, 24 h; summary of the method: as §2
U-937 [12] = assay: Induction of apoptosis by the compound in human U937 cell line after 24 hours; format: functional, cell-based; conditions: U-937, 24 h; summary of the method: as §1
HL-60 [13] = assay: Induction of apoptosis by the compound in human HL-60 cell line after 24 hours; format: functional, cell-based; conditions: HL-60, 24 h; summary of the method: as §1
U-937 [14] = assay: Induction of apoptosis by the compound in human U937 cell line after 72 hours; format: functional, cell-based; conditions: U-937, 72 h; summary of the method: as §1
U-937 [15] = assay: Cytotoxicity in human U937 cell line after 72 hours; format: functional; conditions: U-937, 72 h; summary of the method: as §2
MOLT-3 [16] = assay: Cytotoxicity in human Molt-3 cell line after 48 hours; format: functional; conditions: MOLT-3, 48 h; summary of the method: as §2
MOLT-3 [17] = assay: Cytotoxicity in human Molt-3 cell line after 72 hours; format: functional; conditions: MOLT-3, 72 h; summary of the method: as §2
U-937 [18] = assay: Cytotoxicity in human U937 cell line after 48 hours; format: functional; conditions: U-937, 48 h; summary of the method: as §2

Compound | AC50 (U-937 [1]) [µM] | AC50 (MOLT-3 [2]) [µM] | AC50 (HL-60 [3]) [µM] | AC50 (HL-60 [4]) [µM] | CC50 (HL-60 [5]) [µM] | AC50 (MOLT-3 [6]) [µM] | CC50 (HL-60 [7]) [µM] | AC50 (MOLT-3 [8]) [µM] | CC50 (U-937 [9]) [µM] | CC50 (HL-60 [10]) [µM] | CC50 (MOLT-3 [11]) [µM] | AC50 (U-937 [12]) [µM] | AC50 (HL-60 [13]) [µM] | AC50 (U-937 [14]) [µM] | CC50 (U-937 [15]) [µM] | CC50 (MOLT-3 [16]) [µM] | CC50 (MOLT-3 [17]) [µM] | CC50 (U-937 [18]) [µM]
CCOP(=O)(CC1CC(n2ccc(N)nc2=O)ON1C)OCC (configuration not stated) | > 1000 | > 1000 | > 1000 | > 1000 | > 1000 | > 1000 | > 1000 | > 1000 | > 1000 | > 1000 | > 1000 | > 1000 | > 1000 | > 1000 | > 1000 | > 1000 | > 1000 | > 1000
CCOP(=O)(CC1CC(n2cc(C)c(=O)[nH]c2=O)ON1C)OCC (configuration not stated) | > 1000 | > 1000 | > 1000 | > 1000 | > 1000 | > 1000 | > 1000 | > 1000 | > 1000 | > 1000 | > 1000 | > 1000 | > 1000 | > 1000 | > 1000 | > 1000 | > 1000 | > 1000
CCOP(=O)(CC1CC(n2cc(F)c(=O)[nH]c2=O)ON1C)OCC (configuration not stated) | – | 457 | – | 151 | 408 | 170 | > 1000 | 277 | – | 457 | 247 | – | 250 | – | – | 197 | 141 | –
